# In ChEMBL document CHEMBL1124703, “Analogues of carbamyl aspartate as inhibitors of dihydroorotase: preparation of boronic acid transition-state analogues and a zinc chelator carbamylhomocysteine” (J Med Chem, 1990):
# What was measured:
# L1210 [1] = assay: Uptake in L1210 cells at a concentration of 210 uM after 24 hr; settings: Mus musculus, L1210, 24 h
# [2] = target: Multifunctional protein CAD (Homo sapiens, UniProt P27708); assay: Inhibitory activity against Dihydroorotase (DHO) at pH 6.0; parameters: species or system Cricetulus griseus
# L1210 [3] = assay: Inhibitory activity against murine L1210 cell growth at a concentration of 250 uM after 24 hr; type: functional, Mus musculus
# Method in brief: (§1)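 Murine L1210 cells kept in DMEM with 10% FCS and L-glutamine and harvested in log phase. About 1×10^5 cells/mL held 24 h in depleted medium before drug or DMSO vehicle was added. Trypan blue-excluding cells counted by hemacytometer at 0, 24 and 48 h. Three flasks per concentration and six controls; reported as % survival versus control.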
# L1210 [4] = assay: Inhibitory activity against murine L1210 cell growth at a concentration of 250 uM after 8 hr; type: functional, Mus musculus
# L1210 [5] = assay: Inhibitory activity against murine L1210 cell growth at a concentration of 250 uM after 0h; type: functional, Mus musculus
# Method in brief: as §1
# L1210 [6] = assay: Inhibitory activity against murine L1210 cell growth at a concentration of 100 uM after 24 hr; type: functional, Mus musculus
# Method in brief: as §1
# L1210 [7] = assay: Inhibitory activity against murine L1210 cell growth at a concentration of 100 uM after 48 hr
# L1210 [8] = assay: Inhibitory activity against murine L1210 cell growth at a concentration of 100 uM after 0h; type: functional, Mus musculus
# Method in brief: as §1
# Multifunctional protein CAD, sequence (P27708 whole entry): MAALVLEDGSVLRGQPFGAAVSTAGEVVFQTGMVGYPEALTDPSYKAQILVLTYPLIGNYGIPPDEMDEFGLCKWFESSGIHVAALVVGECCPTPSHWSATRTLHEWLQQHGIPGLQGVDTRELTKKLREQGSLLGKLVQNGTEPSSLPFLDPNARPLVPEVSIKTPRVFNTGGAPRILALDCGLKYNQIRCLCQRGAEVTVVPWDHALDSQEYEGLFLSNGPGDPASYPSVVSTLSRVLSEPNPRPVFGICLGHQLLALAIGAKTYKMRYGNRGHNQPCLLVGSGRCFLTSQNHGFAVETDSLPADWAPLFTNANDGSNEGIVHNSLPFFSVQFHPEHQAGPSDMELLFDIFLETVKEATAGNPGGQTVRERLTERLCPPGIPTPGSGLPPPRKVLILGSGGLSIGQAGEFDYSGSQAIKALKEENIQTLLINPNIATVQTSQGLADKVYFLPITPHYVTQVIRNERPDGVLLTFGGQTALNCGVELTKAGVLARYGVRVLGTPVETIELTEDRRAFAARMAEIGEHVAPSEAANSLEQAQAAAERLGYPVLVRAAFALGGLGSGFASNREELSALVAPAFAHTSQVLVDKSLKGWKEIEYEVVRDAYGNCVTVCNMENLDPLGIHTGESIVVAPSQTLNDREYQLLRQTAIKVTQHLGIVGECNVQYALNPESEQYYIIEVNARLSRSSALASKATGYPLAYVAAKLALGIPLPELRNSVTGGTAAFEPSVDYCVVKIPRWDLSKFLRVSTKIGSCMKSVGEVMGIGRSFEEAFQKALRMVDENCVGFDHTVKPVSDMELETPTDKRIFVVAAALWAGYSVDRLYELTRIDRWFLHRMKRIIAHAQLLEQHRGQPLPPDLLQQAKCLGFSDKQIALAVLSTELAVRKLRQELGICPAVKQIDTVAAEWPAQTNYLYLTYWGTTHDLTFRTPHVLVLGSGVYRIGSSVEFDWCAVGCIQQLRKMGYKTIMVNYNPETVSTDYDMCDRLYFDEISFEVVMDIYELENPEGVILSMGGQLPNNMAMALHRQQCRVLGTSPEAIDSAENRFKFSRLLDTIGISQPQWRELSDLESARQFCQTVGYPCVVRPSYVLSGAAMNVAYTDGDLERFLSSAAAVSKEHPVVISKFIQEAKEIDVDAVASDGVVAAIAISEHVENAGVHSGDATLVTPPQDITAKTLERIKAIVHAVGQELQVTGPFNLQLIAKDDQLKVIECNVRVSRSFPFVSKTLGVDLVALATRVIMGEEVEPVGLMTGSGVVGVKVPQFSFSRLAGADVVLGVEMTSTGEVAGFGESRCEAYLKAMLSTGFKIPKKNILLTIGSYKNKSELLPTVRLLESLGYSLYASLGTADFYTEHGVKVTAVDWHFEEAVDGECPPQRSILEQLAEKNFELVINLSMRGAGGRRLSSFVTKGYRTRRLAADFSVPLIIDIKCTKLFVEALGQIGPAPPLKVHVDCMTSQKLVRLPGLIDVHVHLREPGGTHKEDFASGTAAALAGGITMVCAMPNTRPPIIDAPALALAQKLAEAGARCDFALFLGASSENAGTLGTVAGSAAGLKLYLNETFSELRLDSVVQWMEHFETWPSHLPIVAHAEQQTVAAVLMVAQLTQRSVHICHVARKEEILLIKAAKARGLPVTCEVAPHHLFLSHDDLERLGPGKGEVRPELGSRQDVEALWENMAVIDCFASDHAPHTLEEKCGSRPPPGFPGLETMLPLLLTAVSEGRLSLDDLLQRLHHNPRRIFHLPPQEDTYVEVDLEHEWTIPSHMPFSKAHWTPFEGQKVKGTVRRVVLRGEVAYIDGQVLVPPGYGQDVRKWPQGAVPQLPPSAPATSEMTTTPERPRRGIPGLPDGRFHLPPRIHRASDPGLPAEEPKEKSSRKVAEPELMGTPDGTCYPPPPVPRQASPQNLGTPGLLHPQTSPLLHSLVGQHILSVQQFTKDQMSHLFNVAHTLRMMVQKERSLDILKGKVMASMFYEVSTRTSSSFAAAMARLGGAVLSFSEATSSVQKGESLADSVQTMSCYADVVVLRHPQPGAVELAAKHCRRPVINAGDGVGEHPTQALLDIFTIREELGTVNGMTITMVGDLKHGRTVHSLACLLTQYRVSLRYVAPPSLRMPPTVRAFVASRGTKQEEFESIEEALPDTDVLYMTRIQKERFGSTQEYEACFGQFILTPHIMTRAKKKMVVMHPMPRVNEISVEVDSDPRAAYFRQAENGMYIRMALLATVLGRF
smiles,measurement,setting,value
CCOC(=O)C(CB(O)O)NC(N)=O (stereo not drawn),Uptake at 210 µM,L1210 [1],0.09%
same,Ki,[2],5.07 µM
NC(=O)BCCNC(CC(=O)O)C(=O)O (stereo not drawn) [BOROCARBAMYLETHYL ASPARTATE],Cell survival,L1210 [3],66
same,Cell survival,L1210 [4],80
same,Cell survival,L1210 [5],114
O=C(O)C[C@H](NC(=O)CP(=O)(O)O)C(=O)O [PALA],Cell survival,L1210 [6],28
same,Cell survival,L1210 [7],22
same,Cell survival,L1210 [8],96
